These results are taken from article PMC9328826 (Journal of Food and Drug Analysis, 2016).

The test system of one series is HT-29 cell line. To be noted: read-out: IC50, cytotoxic activity on HT-29 cell line; 72 hours ref 19; cited from earlier work.
Series [1] is described as follows: WST-8 cytotoxicity assay on NIH/3T3 cells. It is filed as cell-based. To be noted: mouse, NIH/3T3 embryonic fibroblast cells. A digest of the protocol:
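NIH/3T3 cells, cultured in HEPES-buffered E-MEM with 10% FBS at 37°C, 5% CO2, seeded at 2 × 10^3 cells/well. Exposed to test compound at 0.5–10 μM for 24 and 48 hours at 37°C, with 0.1% DMSO for control and cell-free blank. WST-8 added for 4 hours, then OD read at 450 nm. Viability given as % of control (n = 3); IC50 fitted from dose-response curve by Hill slope.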
On the technique in general: Tetrazolium dyes change colour on reduction, which living cells bring about.

The next series deals with caspase-8. Description: Caspase-8 activity, FAM-LETD-FMK fluorescence probe. It counts as cell-based, human. To be noted: HeLa, 24 hours; Compound 1 at 3 μM. In short, it runs like this:
(§1)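 HeLa cells grown in E-MEM with 4.2 mM HEPES, 10% FBS, penicillin/streptomycin, 37°C, 5% CO2. 3 × 10^6 cells exposed to test compound at 3 μM for 24 hours, harvested, labelled 1 hour at 37°C with FAM-FLICA probe (DEVD-FMK caspase-3/7, LETD-FMK caspase-8, LEHD-FMK caspase-9), washed. Fluorescence at ex 485/em 530 nm on a plate reader, given as n-fold over control. Mean ± SD; Duncan test.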

The next series deals with caspase-9. Description: Caspase-9 activity, FAM-LEHD-FMK fluorescence probe. The settings on record: HeLa, 24 hours; Compound 1 at 3 μM. It is filed as cell-based, human. A digest of the protocol: as §1
For a further series, the system named is caspase-3/7. Description: Caspase-3/7 activity, FAM-DEVD-FMK fluorescence probe. It counts as cell-based, human. The settings on record: HeLa, 24 hours; Compound 1 at 3 μM. A digest of the protocol: as §1
Series [2] deals with mitochondria membrane potential of HeLa cells. Description: JC-1 assay of mitochondria membrane potential. It counts as cell-based, human. The settings on record: 10 μM, 48 hours, untreated cells 294. In short, it runs like this: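 5 × 10^5 HeLa cells exposed to test compound at 3 μM for 24 and 48 hours, or to a reference drug at 10 μM. Stained with JC-1 for 30 minutes at 37°C, then washed. Green signal read at ex 485/em 530 nm on a plate reader. Red fluorescence (ex 520/em 595 nm) imaged by microscopy at ×400, with intensity quantified from the images. Mean ± SD; Duncan test.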

Another series relates to K562/ADM cell line. To be noted: read-out: IC50, cytotoxic activity on K562/ADM cell line; 72 hours ref 11; cited from earlier work.

Consider rufescenolide C, for which, in the series with HT-29 cell line, the IC50 was 150 nM.

For `CO[C@@]12[C@H](COC(N)=O)C3=C(C(=O)C(C)=C(N)C3=O)N1C[C@@H]1N[C@@H]12` [Mitomycin C], in series [1], the IC50 at 24 h amounted to 4430 nM and the IC50 at 48 h is 1260 nM.

In the case of `C=C1C(=O)O[C@@H]2/C=C(\C)CC/C=C(/C(=O)OC)[C@H](OC(C)=O)[C@@H](OC(=O)[C@]3(C)O[C@@H]3C)[C@@H]12` [Compound 4, Uvedalin], in series [1], the IC50 at 24 h came out at 5290 nM and the IC50 at 48 h came to 2660 nM. In addition, the “increase of caspase-8 activity against control” value in the series with caspase-8 is on record as 1.47 fold. The “increase of caspase-9 activity against control” value with caspase-9 is given as 3.17 fold. Also, the “increase of caspase-3/7 activity against control” value in the series with caspase-3/7 is 2.34 fold.

In series [1], `COc1cc([C@@H]2c3cc4c(cc3[C@@H](O[C@@H]3O[C@@H]5CO[C@@H](C)O[C@H]5[C@H](O)[C@H]3O)[C@H]3COC(=O)[C@H]23)OCO4)cc(OC)c1O` [Etoposide] yielded an IC50 at 24 h of 7430 nM and an IC50 at 48 h of 820 nM. Moreover, in the series on caspase-8, the “increase of caspase-8 activity against control” value came out at 3.18 fold. For the same molecule, the “increase of caspase-9 activity against control” value with caspase-9 is 3.96 fold. The “increase of caspase-3/7 activity against control” value with caspase-3/7 is 3.88 fold. The “red fluorescence intensity (RFI), JC-1” value in series [2] is 17.56.

Consider `C=C1C(=O)O[C@H]2[C@H]1[C@H](OC(=O)[C@@]1(C)O[C@H]1C)[C@@H](OC(C)=O)/C(C(=O)OC)=C\CC[C@@]1(C)O[C@H]21` [Compound 3, Enhydrin], for which, in series [1], the IC50 at 24 h was found to be 2700 nM and the IC50 at 48 h was found to be 1530 nM.

As to `C=C1CC[C@H]2C(OC(=O)[C@@H]2C)[C@H]2[C@@H]1CC(=O)[C@@H]2CC=C1CC[C@H]2C(=C)[C@H](O)C[C@@H]3[C@H](OC(=O)[C@H]3C)[C@@H]12` (stereo partly drawn) [biguaiascorzolide A], in the series with K562/ADM cell line, the IC50 was 39800 nM.

In series [1], `CC(=O)O[C@H]1C(=O)[C@@]2(C)[C@H]([C@H](OC(=O)c3ccccc3)[C@]3(O)C[C@H](OC(=O)[C@H](O)[C@@H](NC(=O)c4ccccc4)c4ccccc4)C(C)=C1C3(C)C)[C@]1(OC(C)=O)CO[C@@H]1C[C@@H]2O` [Taxol] yielded an IC50 at 24 h of 390 nM and an IC50 at 48 h of 120 nM.

For the molecule `C=C1C(=O)O[C@H]2[C@H]1CC/C(C)=C/CC[C@@]1(C)O[C@@H]21` [Parthenolide], in series [1], the IC50 at 24 h turned out to be 12300 nM and the IC50 at 48 h was 8950 nM.
